SUMO HTRF inh: inhibitors of in vitro SUMOylation cascade, primary screen, biochemical, HTRF, uHTS | SUMO-conjugating enzyme UBC9 (Homo sapiens), P63279 | HTRF SUMOylation assay, SAE1/SAE2 + UBC9 | inhibition, % at 35 µM | actives 0.36% (n = 290,000) | AID 2006, 2009; in the data active = inhibition above about 50%, passing the limit was not always enough
G6PDH counter: L. mesenteroides G6PDH inhibitors, counter-screen for G6PDH-coupled screening assays, biochemical, Leuconostoc mesenteroides enzyme | inhibition, % at 5 µM | actives 0.12% (n = 200,000) | Purified L. mesenteroides G6PDH, diaphorase/resazurin coupled fluorescence, 45 min | glucose-6-phosphate dehydrogenase [Leuconostoc mesenteroides]; in the data active = inhibition above about 50%
Diaph inh CS: diaphorase inhibitors and chemical oxidizers, primary screen, counter-screen for diaphorase-coupled primary assays, biochemical, uHTS, resorufin fluorescence. diaphorase resazurin-to-resorufin fluorescence, NADH, 16 min; bacterial (C. kluyveri) enzyme, not human. inhibition, % at 20 µM. actives 0.69% (n = 190,000);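 active = primary screen inhibition at 20 µM above a set limit, cut at about 50% in these data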;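 also: plate controls were DMSO with full reaction for no effect and wells lacking NADH for full effect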
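Assay system – diaphorase enzyme from Clostridium kluyveri · Amount – diaphorase 0.14 U/mL (working solution) · Times – reaction incubation of 16 min at room temperature · Controls – No-NADH positive control and DMSO neutral control · Signal – resorufin fluorescence 544/590 nm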
p97 ATPase inh: inhibitors of human p97 ATPase, primary screen, biochemical. AID 1481, 2009. inhibition, % at 8 µM. actives 0.42% (n = 220,000). Transitional endoplasmic reticulum ATPase (Homo sapiens), P55072. recombinant p97 ATPase, Kinase-Glo ATP luminescence, 3 h; in the data active = inhibition above about 15%;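 also: 0% = DMSO vehicle and 100% = wells lacking enzyme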
HKDC1 inhibitor: HKDC1 hexokinase inhibitors, primary screen, biochemical, fluorescence, uHTS. actives 0.16% (n = 340,000). AID 493160, 2011. inhibition, % at 20 µM. recombinant HKDC1, G6PDH/diaphorase resazurin coupled fluorescence;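 active = inhibition above about 35% when tested at 20 µM, limit read from the data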;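 also: plate controls were DMSO wells with enzyme for no effect and DMSO wells lacking enzyme for full effect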
Target sequence (Q2TB90 whole entry, looked up): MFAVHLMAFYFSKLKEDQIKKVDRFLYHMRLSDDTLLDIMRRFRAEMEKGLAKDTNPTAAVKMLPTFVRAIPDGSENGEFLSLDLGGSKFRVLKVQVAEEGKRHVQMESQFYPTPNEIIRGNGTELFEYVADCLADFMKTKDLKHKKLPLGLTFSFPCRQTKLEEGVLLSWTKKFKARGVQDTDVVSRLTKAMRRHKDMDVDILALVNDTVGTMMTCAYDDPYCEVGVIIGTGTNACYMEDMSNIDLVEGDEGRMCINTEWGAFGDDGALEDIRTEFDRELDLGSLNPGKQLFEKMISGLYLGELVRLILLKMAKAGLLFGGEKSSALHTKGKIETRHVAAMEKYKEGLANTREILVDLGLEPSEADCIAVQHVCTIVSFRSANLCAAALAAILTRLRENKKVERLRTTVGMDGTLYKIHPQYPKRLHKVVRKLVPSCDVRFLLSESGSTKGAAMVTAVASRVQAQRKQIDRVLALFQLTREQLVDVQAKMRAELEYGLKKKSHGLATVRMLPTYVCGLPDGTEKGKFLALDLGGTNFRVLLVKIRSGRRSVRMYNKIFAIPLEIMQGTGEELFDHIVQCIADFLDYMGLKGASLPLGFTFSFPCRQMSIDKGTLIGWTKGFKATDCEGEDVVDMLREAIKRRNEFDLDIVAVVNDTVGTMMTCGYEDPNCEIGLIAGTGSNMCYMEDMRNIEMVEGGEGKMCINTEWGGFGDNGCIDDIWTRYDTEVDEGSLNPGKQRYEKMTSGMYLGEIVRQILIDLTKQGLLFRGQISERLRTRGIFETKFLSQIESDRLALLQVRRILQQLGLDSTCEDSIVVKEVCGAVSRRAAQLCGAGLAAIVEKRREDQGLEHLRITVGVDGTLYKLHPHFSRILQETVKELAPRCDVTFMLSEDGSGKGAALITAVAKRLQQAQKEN
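Test system: recombinant HKDC1 (HK5) hexokinase enzyme, produced in-house / Doses: 20 µM test compound, 1% DMSO / Timing: 90 min, room temperature / Detection: G6PDH/diaphorase-coupled fluorescence, 1 mM NADP, 100 µM resazurin, 525/613 nm / Control set: DMSO wells with and without enzyme mix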
Active calls of the source: *; / = not tested or not shown. An excerpt weighted towards active compounds, which were near 0.95% of everything screened.

SMILES	SUMO HTRF inh	G6PDH counter	Diaph inh CS	p97 ATPase inh	HKDC1 inhibitor
S=c1[nH]cnc2scc(-c3ccccc3)c12	-5.5	-13.8	64.1*	-1.7	-1.8
O=C(CSc1nnc(NC(=O)c2ccccc2)s1)NC1CCCC1	2.6	/	/	/	2.8
Nc1c(C(=O)Nc2ccccc2)sc2nc3c(c(-c4ccco4)c12)CCC3	46.8	1.9	69.1*	-0.6	6.7
COCc1cc(CN2CCN(CCc3ccccc3)C(CCO)C2)ccc1OC (centres undefined)	7.1	/	/	/	-4.4
Oc1ccc(-c2cnns2)c(O)c1	-4.1	3.0	9.5	10.4	45.4*
CC(NC(=O)CCCc1nnc2n(C)c(=O)c3sccc3n12)c1ccccc1 (centres undefined)	-8.3	/	/	/	-5.6
CNc1oc(Cc2ccccc2)nc1S(=O)(=O)c1ccc(Cl)cc1	5.8	3.2	53.5*	-1.4	-8.2
CSc1ncc(Cl)c(C(=O)Nc2ccccc2[N+](=O)[O-])n1	2.1	/	/	/	-5.8
COc1c(O)c(=O)n2c3ccccc3c3ccnc1c32	/	/	/	/	4.0
NCC[C@H](O)C(=O)N[C@@H]1C[C@H](N)[C@@H](O[C@H]2O[C@H](CN)[C@@H](O)[C@H](O)[C@H]2O)[C@H](O)[C@H]1O[C@H]1O[C@H](CO)[C@@H](O)[C@H](N)[C@H]1O	70.9*	1.1	1.7	6.6	-6.7
COc1ccc(C2NC(=O)NC3=C2CCc2ccccc23)cc1 (centres undefined)	30.7	18.1	74.1*	4.2	25.1
CCN(C(=O)CN1C(=O)NC(c2ccccc2)(c2ccc(C)c(C)c2)C1=O)C1CCS(=O)(=O)C1 (centres undefined)	/	/	/	/	4.7
COc1ccc(N2CC(C(=O)N/N=C/c3ccc(C)cc3)CC2=O)cc1 (centres undefined)	19.3	12.9	17.2	14.7*	8.1
COc1cc(NC(=O)CSc2nc(C3CC3)nc3ccccc23)cc(OC)c1	15.1	/	/	/	1.6
CN(C)c1ccc(/C=C2\C(=O)N(c3ccc([N+](=O)[O-])cc3)N=C2N2CCOCC2)cc1	/	/	/	23.3*	/
COc1ccc(N2CCN(Cc3nc4cc(Cl)ccc4c(=O)[nH]3)CC2)cc1	3.9	0.0	2.6	3.2	-1.9
CC(C)Cn1c(=O)c(C(=O)NCc2ccc3c(c2)OCO3)c(O)c2ccccc21	-8.3	/	/	/	1.8
O=C(CSc1nnc(NC2CCCCC2)s1)Nc1ccc2c(c1)C(=O)c1ccccc1C2=O	31.8	7.5	43.6	3.0	-1.2
Cc1sc2nc(CN3CCOCC3)[nH]c(=S)c2c1C	-8.5	-11.6	72.8*	4.3	-7.6
O=c1c(-c2ccc(Cl)cc2)coc2c(CN3CCOCC3)c(O)ccc12	37.8	-2.0	19.8	7.8	-5.2
N#CC1(NC(=O)COC(=O)c2cc(O)c3ccccc3c2O)CCCCC1	/	/	/	/	49.7*
CCOc1cc2c(C#N)c(N3CCCC3)nc(N)c2c(N)n1	/	/	/	/	7.1
Cn1cc(CN2CCC(Oc3ccc(C(=O)N4CCCCC4)cc3)CC2)cn1	-7.1	/	/	/	-0.1
Cc1ccc(C(=O)ONc2ccc(N=O)cc2)cc1	-23.6	-35.6	11.8	-2.6	-0.4
COc1ccc(C2=CC3=C(Br)C(=O)C(C)(OC(=O)c4ccc(Cl)nc4)C(=O)C3=CO2)cc1 (centres undefined)	18.0	/	/	/	27.8
SMILES	SUMO HTRF inh	G6PDH counter	Diaph inh CS	p97 ATPase inh	HKDC1 inhibitor
CCOC(=O)CN(C(=O)CSc1nnnn1C)c1ccccc1	/	/	/	/	10.1
CC(C)c1ccc(N=C2NN=C(c3cccs3)CS2)cc1	1.1	5.3	-10.8	4.1	-5.5
CC1(c2ccccc2)NC(=O)N(CC(=O)Nc2ccccc2N2CCCC2)C1=O (centres undefined)	/	/	/	/	-1.5
O=C1c2cccc3c(N4CCCCC4)ccc(c23)C(=O)N1c1ccccc1O	17.9	8.6	61.3*	6.0	0.3
CCSC1=N/C(=C\c2ccc(-c3ccccc3[N+](=O)[O-])o2)C(=O)S1	28.4	45.7	62.7*	1.4	8.6
CCOC(=O)c1c2ccc(OCC(=O)NN)cc2n2ccccc12	/	42.8	64.4*	5.3	17.1
COc1ccc(-n2nc3cc(C)c(N)c(Br)c3n2)cc1	73.2	25.4	74.0*	3.1	18.5

High-throughput results: PubChem, several laboratories
